Assay results as given in ChEMBL document CHEMBL3352584, “Novel DNA gyrase inhibiting spiropyrimidinetriones with a benzisoxazole scaffold: SAR and in vivo characterization” (J Med Chem, 2014).
≈ marks a conversion by molar mass, not a printed value.

Experiments:
[1] = Solubility of the compound; format: physicochemical
DNA gyrase = DNA gyrase (Escherichia coli, UniProt P0AES4+P0AES6); assay: Inhibition of Escherichia coli DNA gyrase using fluorescence-tagged DNA by fluorescenct polarization assay; format: protein-complex assay
Summary of the method: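 E. coli DNA gyrase supercoiling assay. The read-out was differential binding of a fluorescence-tagged DNA to relaxed versus supercoiled DNA, giving IC50.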

Streptococcus pyogenes = assay: Antimicrobial activity against Streptococcus pyogenes by broth microdilution method; format: functional
Summary of the method: (§1)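 Broth microdilution following CLSI guidelines. Values under 12.5 μM are averages of three or more replicates.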

Haemophilus influenzae = assay: Antimicrobial activity against Haemophilus influenzae by broth microdilution method; format: functional; summary of the method: as §1
Escherichia coli [2] = assay: Antimicrobial activity against tolC-deficient Escherichia coli by broth microdilution method; format: functional; summary of the method: as §1
Streptococcus pneumoniae [3] = assay: Antimicrobial activity against Streptococcus pneumoniae by broth microdilution method; format: functional; summary of the method: as §1
Staphylococcus aureus [4] = assay: Antimicrobial activity against methicillin-sensitive Staphylococcus aureus by broth microdilution method in presence of 50% human serum; format: functional
Summary of the method: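 CLSI broth microdilution against methicillin-sensitive S. aureus, run with 50% human serum added to the medium to reflect plasma protein binding. Values under 12.5 μM are averages of three or more replicates.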

Escherichia coli [5] = assay: Antimicrobial activity against Escherichia coli by broth microdilution method; format: functional; summary of the method: as §1
Staphylococcus aureus [6] = assay: Antimicrobial activity against methicillin-sensitive Staphylococcus aureus by broth microdilution method; format: functional; summary of the method: as §1
Staphylococcus aureus [7] = assay: Antimicrobial activity against methicillin-resistant and quinolone-resistant Staphylococcus aureus by broth microdilution method; format: functional; summary of the method: as §1
[8] = Fraction unbound in human plasma at 10 uM after 16 hrs by LC-MS/MS analysis; format: ADME, cell-free
Summary of the method: (§2)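 Compound at 10 μM in human, rat or mouse plasma, equilibrium dialysis against buffer at 37 °C for 16 h. Buffer and plasma concentrations measured by LC-MS/MS, and the free fraction taken from their ratio.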

Staphylococcus aureus [9] = assay: Antimicrobial activity against Staphylococcus aureus 2792 harboring wild-type GyrA and GyrB R144A mutant by broth microdilution method; format: functional
Staphylococcus aureus [10] = assay: Antimicrobial activity against wild-type Staphylococcus aureus 516 by broth microdilution method; format: functional; summary of the method: as §1
Staphylococcus aureus [11] = assay: Antimicrobial activity against Staphylococcus aureus 2375 harboring GyrA S84L mutant, GyrB R144A mutant and ParC S80Y/E84G/V693M mutant and ParE N141S mutant by broth microdilution method; format: functional
[12] = Bioavailability in rat at 3 mg/kg, iv or at 10 mg/kg, po by LC-MS/MS method; format: ADME, organism-based; conditions: in vivo
Summary of the method: (§3)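 Male mice (CD-1) or male Wistar Hannover rats, three per experiment, given a 15 min iv infusion at 3 mg/kg or oral dosing at 10 mg/kg. Vehicle was DMA:TEG:saline 40/40/20 for mice and meglumine/cyclodextrin for rats. Serial jugular blood was taken over 0–24 h, plasma analysed by LC-MS/MS, and a noncompartmental analysis used. Mean values are given.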

[13] = Clearance in rat at 3 mg/kg, iv or at 10 mg/kg, po by LC-MS/MS method; format: ADME, organism-based; conditions: in vivo; summary of the method: as §3
[14] = Clearance in mouse at 3 mg/kg, iv or at 10 mg/kg, po by LC-MS/MS method; format: ADME, organism-based; conditions: in vivo; summary of the method: as §3
[15] = Bioavailability in mouse at 3 mg/kg, iv or at 10 mg/kg, po by LC-MS/MS method; format: ADME, organism-based; conditions: in vivo; summary of the method: as §3
[16] = Fraction unbound in mouse plasma at 10 uM after 16 hrs by LC-MS/MS analysis; format: ADME, cell-free; summary of the method: as §2
[17] = Fraction unbound in rat plasma at 10 uM after 16 hrs by LC-MS/MS analysis; format: ADME, cell-free; summary of the method: as §2
Streptococcus pneumoniae [18] = assay: Antimicrobial activity against Streptococcus pneumoniae 2485 harboring GyrA S81F mutant, GyrB D160E/T329A mutant and ParC S79F mutant by broth microdilution method; format: functional
Streptococcus pneumoniae [19] = assay: Antimicrobial activity against Streptococcus pneumoniae 2800 harboring GyrB K143I/T172A mutant by broth microdilution method; format: functional
Streptococcus pneumoniae [20] = assay: Antimicrobial activity against wild-type Streptococcus pneumoniae 548 by broth microdilution method; format: functional; summary of the method: as §1

Compound | solubility [1] [µM] | IC50 (DNA gyrase) [nM] | MIC (Streptococcus pyogenes) [µM] | MIC (Haemophilus influenzae) [µM] | MIC (Escherichia coli [2]) [µM] | MIC (Streptococcus pneumoniae [3]) [µM] | MIC (Staphylococcus aureus [4]) [µM] | MIC (Escherichia coli [5]) [µM] | MIC (Staphylococcus aureus [6]) [µM] | MIC (Staphylococcus aureus [7]) [µM] | fraction unbound at 16 h, 10 µM [8] | other results
C[C@@H]1CN2c3c(cc4c(Cl)noc4c3F)CC3(C(=O)NC(=O)NC3=O)[C@H]2[C@H](C)O1 | > 1000 | 210 | 6.2 (≈ 2.62 µg/mL) | 25 (≈ 10.6 µg/mL) | 6.2 (≈ 2.62 µg/mL) | 12 (≈ 5.07 µg/mL) | 12 | 25 (≈ 10.6 µg/mL) | 0.39 (≈ 0.165 µg/mL) | 0.78 (≈ 0.33 µg/mL) | < 0.01 | 
Cc1noc2c(F)c3c(cc12)CC1(C(=O)NC(=O)NC1=O)C1C(C)CC(C)CN31 (racemic) | < 1 | 340 | 200 (≈ 80.1 µg/mL) | > 200 | 6.2 (≈ 2.48 µg/mL) | 100 (≈ 40 µg/mL) | 50 | 50 (≈ 20 µg/mL) | 25 (≈ 10 µg/mL) | 25 (≈ 10 µg/mL) | < 0.01 | 
Cc1noc2c(F)c3c(cc12)CC1(C(=O)NC(=O)NC1=O)[C@H]1[C@H](C)O[C@@H](C)CN31 | 340 (≈ 137 µg/mL) | 26000 | > 200 | 200 (≈ 80.5 µg/mL) | 12 (≈ 4.83 µg/mL) | > 200 |  | > 200 | > 200 | > 200 | 0.051 | 
C[C@@H]1CN2c3c(cc4c(N)noc4c3F)CC3(C(=O)NC(=O)NC3=O)[C@H]2[C@H](C)O1 | 330 (≈ 133 µg/mL) | 260 | 3.1 (≈ 1.25 µg/mL) | 1.6 (≈ 0.645 µg/mL) | ≤ 0.2 | 6.2 (≈ 2.5 µg/mL) |  | 100 (≈ 40.3 µg/mL) | 25 (≈ 10.1 µg/mL) | 50 (≈ 20.2 µg/mL) | 0.13 | 
Cc1noc2c(F)c3c(cc12)CC1(C(=O)NC(=O)NC1=O)C1C(C)OC(C)CN31 (racemic) | > 1000 | 380 |  | 2.5 (≈ 1.01 µg/mL) | 0.3 (≈ 0.121 µg/mL) | 21 (≈ 8.45 µg/mL) |  | 100 (≈ 40.2 µg/mL) | 2.8 (≈ 1.13 µg/mL) | 2.5 (≈ 1.01 µg/mL) | 0.063 | 
COc1noc2c(F)c3c(cc12)CC1(C(=O)NC(=O)NC1=O)[C@H]1[C@H](C)O[C@H](C)CN31 | 510 (≈ 213 µg/mL) | 970 | 6.2 (≈ 2.59 µg/mL) | 3.1 (≈ 1.3 µg/mL) | ≤ 0.2 | 25 (≈ 10.5 µg/mL) |  | 200 (≈ 83.7 µg/mL) | 3.1 (≈ 1.3 µg/mL) | 3.1 (≈ 1.3 µg/mL) | 0.09 | 
CC1CN2c3c(cc4c(C5CC5)noc4c3F)CC3(C(=O)NC(=O)NC3=O)C2C(C)O1 (racemic) | 29 (≈ 12.4 µg/mL) | 340 | 6.2 (≈ 2.66 µg/mL) | 3.1 (≈ 1.33 µg/mL) | ≤ 0.2 | 25 (≈ 10.7 µg/mL) |  | 100 (≈ 42.8 µg/mL) | 1.6 (≈ 0.685 µg/mL) | 12 (≈ 5.14 µg/mL) | 0.052 | 
C[C@H]1COc2c(N3CCN(C)CC3)c(F)cc3c(=O)c(C(=O)O)cn1c23.C[C@H]1COc2c(N3CCN(C)CC3)c(F)cc3c(=O)c(C(=O)O)cn1c23.O [LEVOFLOXACIN] |  |  |  |  |  |  |  |  |  |  |  | MIC (Staphylococcus aureus [9]): 0.25 µg/mL; MIC (Staphylococcus aureus [10]): 0.13 µg/mL; MIC (Staphylococcus aureus [11]): > 16 µg/mL
COCc1noc2c(F)c3c(cc12)CC1(C(=O)NC(=O)NC1=O)C1C(C)OC(C)CN31 (racemic) | 180 (≈ 77.8 µg/mL) | 1600 | 6.2 (≈ 2.68 µg/mL) | 12 (≈ 5.19 µg/mL) | ≤ 0.2 | 12 (≈ 5.19 µg/mL) |  | 200 (≈ 86.5 µg/mL) | 3.1 (≈ 1.34 µg/mL) | 6.2 (≈ 2.68 µg/mL) | 0.096 | 
O=C(O)c1cn(C2CC2)c2cc(N3CCNCC3)c(F)cc2c1=O [CIPROFLOXACIN] |  |  | 1.5 (≈ 0.497 µg/mL) | < 0.1 | < 0.1 | 1.5 (≈ 0.497 µg/mL) |  | 0.06 (≈ 0.0199 µg/mL) | 0.91 (≈ 0.302 µg/mL) | 96 (≈ 31.8 µg/mL) |  | 
C[C@@H]1CN2c3c(cc4c(C(F)(F)F)noc4c3F)CC3(C(=O)NC(=O)NC3=O)[C@H]2[C@H](C)O1 | 53 (≈ 24.2 µg/mL) | 610 | 3.1 (≈ 1.41 µg/mL) | 1.6 (≈ 0.73 µg/mL) | ≤ 0.2 | 12 (≈ 5.48 µg/mL) | 100 | 25 (≈ 11.4 µg/mL) | 0.78 (≈ 0.356 µg/mL) | 1.6 (≈ 0.73 µg/mL) | < 0.01 | bioavailability [12]: 60%; clearance [13]: 2.3 mL/min/kg; clearance [14]: 46 mL/min/kg; bioavailability [15]: 63%; fraction unbound at 16 h, 10 µM [16]: 0.078; fraction unbound at 16 h, 10 µM [17]: 0.078
Cc1noc2c(F)c3c(cc12)CC1(C(=O)NC(=O)NC1=O)[C@@H]1[C@@H](C)O[C@H](C)CN31 | 190 (≈ 76.5 µg/mL) | 13000 | 200 (≈ 80.5 µg/mL) | 25 (≈ 10.1 µg/mL) | 1.6 (≈ 0.644 µg/mL) | 100 (≈ 40.2 µg/mL) |  | > 200 | 25 (≈ 10.1 µg/mL) | 50 (≈ 20.1 µg/mL) | 0.082 | 
C[C@@H]1CN2c3c(cc4c(C(F)F)noc4c3F)CC3(C(=O)NC(=O)NC3=O)[C@H]2[C@H](C)O1 | > 1000 | 480 | 1.2 (≈ 0.526 µg/mL) | 0.62 (≈ 0.272 µg/mL) | ≤ 0.2 | 3.1 (≈ 1.36 µg/mL) | 3.1 | 25 (≈ 11 µg/mL) | 0.39 (≈ 0.171 µg/mL) | 0.39 (≈ 0.171 µg/mL) | 0.028 | bioavailability [12]: 87%; clearance [13]: 1 mL/min/kg; clearance [14]: 47 mL/min/kg; bioavailability [15]: 95%; fraction unbound at 16 h, 10 µM [16]: 0.044; fraction unbound at 16 h, 10 µM [17]: 0.043
CO[C@@H]1[C@@H](OC(N)=O)[C@@H](O)[C@H](Oc2ccc3c(O)c(NC(=O)c4ccc(O)c(CC=C(C)C)c4)c(=O)oc3c2C)OC1(C)C [NOVOBIOCIN] |  |  |  |  |  |  |  |  |  |  |  | MIC (Streptococcus pneumoniae [18]): 0.13 µg/mL (≈ 0.212 µM); MIC (Staphylococcus aureus [9]): 32 µg/mL (≈ 52.2 µM); MIC (Staphylococcus aureus [10]): 0.13 µg/mL (≈ 0.212 µM); MIC (Staphylococcus aureus [11]): 4.3 µg/mL (≈ 7.02 µM); MIC (Streptococcus pneumoniae [19]): > 16 µg/mL; MIC (Streptococcus pneumoniae [20]): 1 µg/mL (≈ 1.63 µM)
Cc1noc2c(F)c3c(cc12)CC1(C(=O)NC(=O)NC1=O)[C@@H]1[C@@H](C)O[C@@H](C)CN31 | > 1000 | > 83000 |  | > 200 | 50 (≈ 20.1 µg/mL) | > 200 |  | > 200 | > 200 | > 200 | 0.035 | 
Cc1noc2c(Cl)c3c(cc12)CC1(C(=O)NC(=O)NC1=O)C1C(C)OC(C)CN31 (racemic) | 330 (≈ 138 µg/mL) | 370 | 25 (≈ 10.5 µg/mL) | 3.1 (≈ 1.3 µg/mL) | ≤ 0.2 | 50 (≈ 20.9 µg/mL) | 50 | 200 (≈ 83.8 µg/mL) | 6.2 (≈ 2.6 µg/mL) | 12 (≈ 5.03 µg/mL) | 0.03 | 
CC1CN2c3c(cc4c(C(C)(C)C)noc4c3F)CC3(C(=O)NC(=O)NC3=O)C2C(C)O1 (racemic) | 770 (≈ 342 µg/mL) | 4000 | 50 (≈ 22.2 µg/mL) | 200 (≈ 88.9 µg/mL) | 3.1 (≈ 1.38 µg/mL) | 200 (≈ 88.9 µg/mL) |  | > 200 | 18 (≈ 8 µg/mL) | 18 (≈ 8 µg/mL) | 0.042 | 
CC(=O)NC[C@H]1CN(c2ccc(N3CCOCC3)c(F)c2)C(=O)O1 [LINEZOLID] |  | > 32000 | 3.1 (≈ 1.05 µg/mL) | 23 (≈ 7.76 µg/mL) | 20 (≈ 6.75 µg/mL) | 3.1 (≈ 1.05 µg/mL) | 12 | > 200 | 6.2 (≈ 2.09 µg/mL) | 6.2 (≈ 2.09 µg/mL) | 0.71 | 
